Measured values as given in ChEMBL document CHEMBL2062467, “Design, synthesis, antimicrobial, anti-inflammatory and analgesic activity of novel isoxazolyl pyrimido[4,5-b]quinolines and isoxazolyl chromeno[2,3-d]pyrimidin-4-ones” (2012).
Values after ≈ are worked out from the molar mass of the structure shown.

What was measured:
Format in all cases: functional
[1] = tested on: Fusarium oxysporum; assay: Antifungal activity against Fusarium oxysporum after 72 to 96 hrs by agar cup method
In short: (§1)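 Agar cup assay on potato dextrose agar. Plates were spread with 0.5 mL of a one-week-old fungal spore suspension, and 6 mm cups were bored into the agar. Different concentrations of compound in acetone were added to the cups. Acetone and clotrimazole served as controls. Plates were held at room temperature for 72–96 h.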

[2] = tested on: Rattus norvegicus; assay: Analgesic activity in Albino rat assessed as reaction time at 10 mg/kg, po after 2 hrs by Hot plate test
In short: (§2)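 Hot plate test of central analgesia in rats, six per group, with a vehicle control group and an Indomethacin group (10 mg/kg po). Test compounds were given orally at 10 mg/kg. Reaction time was read at 0, 1 and 2 h. Values are the mean of six, ± S.E., also expressed as % increase over basal. Statistics used ANOVA/LSD; Dunnett's test vs control (P < 0.05).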

[3] = tested on: Alternaria solani; assay: Antifungal activity against Alternaria solani after 72 to 96 hrs by agar cup method; in short: as §1
[4] = tested on: Pythium aphanidermatum; assay: Antifungal activity against Pythium aphanidermatum after 72 to 96 hrs by agar cup method; in short: as §1
[5] = Antifungal activity against Verticillium dahliae after 72 to 96 hrs by agar cup method; in short: as §1
[6] = tested on: Klebsiella aerogenes; assay: Antibacterial activity against Klebsiella aerogenes MTCC 39 after 24 hrs by broth dilution method; conditions: MTCC 39, 24 h
In short: (§3)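 Broth dilution MIC in autoclaved nutrient broth tubes. Test compound was dissolved in acetone, and 100 mg/mL (so in the source) was added to the first tube, then serially diluted across the tubes.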

[7] = tested on: Bacillus subtilis; assay: Antibacterial activity against Bacillus subtilis MTCC 441 after 24 hrs by broth dilution method; conditions: MTCC 441, 24 h; in short: as §3
[8] = tested on: Chromobacterium violaceum; assay: Antibacterial activity against Chromobacterium violaceum MTCC 2656 after 24 hrs by broth dilution method; conditions: MTCC 2656, 24 h; in short: as §3
[9] = tested on: Rattus norvegicus; assay: Analgesic activity in Albino rat assessed as reaction time at 10 mg/kg, po after 1 hr by Hot plate test; in short: as §2
[10] = tested on: Rhizoctonia solani; assay: Antifungal activity against Rhizoctonia solani after 72 to 96 hrs by agar cup method; in short: as §1
[11] = tested on: Pseudomonas aeruginosa; assay: Antibacterial activity against Pseudomonas aeruginosa MTCC 741 after 24 hrs by broth dilution method; conditions: MTCC 741, 24 h; in short: as §3
[12] = tested on: Colletotrichum truncatum; assay: Antifungal activity against Colletotrichum capsici after 72 to 96 hrs by agar cup method; in short: as §1
[13] = tested on: Staphylococcus aureus; assay: Antibacterial activity against Staphylococcus aureus MTCC 96 after 24 hrs by broth dilution method; conditions: MTCC 96, 24 h; in short: as §3
[14] = tested on: Lysinibacillus sphaericus; assay: Antibacterial activity against Bacillus sphaericus MTCC 511 after 24 hrs by broth dilution method; conditions: MTCC 511, 24 h; in short: as §3

Row | SMILES | MIC [1] | Time [2] | MIC [3] | MIC [4] | MIC [5] | MIC [6] | MIC [7] | MIC [8] | Time [9] | MIC [10] | MIC [11] | MIC [12] | MIC [13] | MIC [14]
1 | Cc1ccc2c(c1)C=C1C(=O)N(c3c(C)noc3/C=C/c3ccccc3)CN=C1O2 | 20 mg/L (≈ 50.3 µM) | 21.5 s | 20 mg/L (≈ 50.3 µM) | 22 mg/L (≈ 55.4 µM) | 22 mg/L (≈ 55.4 µM) | 15 mg/L (≈ 37.7 µM) | 15 mg/L (≈ 37.7 µM) | 18 mg/L (≈ 45.3 µM) | 21.2 s | 24 mg/L (≈ 60.4 µM) | 12 mg/L (≈ 30.2 µM) | 18 mg/L (≈ 45.3 µM) | 16 mg/L (≈ 40.3 µM) | 18 mg/L (≈ 45.3 µM)
2 | COc1ccc(/C=C/c2onc(C)c2N2CN=C3Oc4ccc(Br)cc4C=C3C2=O)cc1 | 18 mg/L (≈ 36.6 µM) | 22.6 s | 12 mg/L (≈ 24.4 µM) | 20 mg/L (≈ 40.6 µM) | 14 mg/L (≈ 28.4 µM) | 13 mg/L (≈ 26.4 µM) | 12 mg/L (≈ 24.4 µM) | 10 mg/L (≈ 20.3 µM) | 18.8 s | 14 mg/L (≈ 28.4 µM) | 15 mg/L (≈ 30.5 µM) | 12 mg/L (≈ 24.4 µM) | 8 mg/L (≈ 16.2 µM) | 10 mg/L (≈ 20.3 µM)
3 | Cc1noc(/C=C/c2ccccc2)c1N1CN=C2Oc3c(Cl)cc(Cl)cc3C=C2C1=O | 16 mg/L (≈ 35.4 µM) | 21.9 s | 14 mg/L (≈ 31 µM) | 22 mg/L (≈ 48.6 µM) | 18 mg/L (≈ 39.8 µM) | 17 mg/L (≈ 37.6 µM) | 15 mg/L (≈ 33.2 µM) | 16 mg/L (≈ 35.4 µM) | 28.3 s | 15 mg/L (≈ 33.2 µM) | 15 mg/L (≈ 33.2 µM) | 16 mg/L (≈ 35.4 µM) | 16 mg/L (≈ 35.4 µM) | 14 mg/L (≈ 31 µM)
4 | COc1ccc(/C=C/c2onc(C)c2-n2c(C)nc3nc4ccccc4cc3c2=O)cc1 | 10 mg/L (≈ 23.6 µM) | 21.4 s | 16 mg/L (≈ 37.7 µM) | 18 mg/L (≈ 42.4 µM) | 14 mg/L (≈ 33 µM) | 20 mg/L (≈ 47.1 µM) | 18 mg/L (≈ 42.4 µM) | 16 mg/L (≈ 37.7 µM) | 21.7 s | 14 mg/L (≈ 33 µM) | 22 mg/L (≈ 51.8 µM) | 16 mg/L (≈ 37.7 µM) | 25 mg/L (≈ 58.9 µM) | 22 mg/L (≈ 51.8 µM)
5 | O=C(O)c1cn(C2CC2)c2cc(N3CCNCC3)c(F)cc2c1=O [CIPROFLOXACIN] |  |  |  |  |  | 22 mg/L (≈ 66.4 µM) | 20 mg/L (≈ 60.4 µM) | 20 mg/L (≈ 60.4 µM) |  |  |  |  | 28 mg/L (≈ 84.5 µM) | 24 mg/L (≈ 72.4 µM)
6 | Cc1noc(/C=C/c2ccccc2)c1N1CN=C2Oc3c(Br)cc(Br)cc3C=C2C1=O | 9 mg/L (≈ 16.6 µM) | 23.4 s | 7 mg/L (≈ 12.9 µM) | 8 mg/L (≈ 14.8 µM) | 8 mg/L (≈ 14.8 µM) | 5 mg/L (≈ 9.24 µM) | 9 mg/L (≈ 16.6 µM) | 8 mg/L (≈ 14.8 µM) | 23.3 s | 6 mg/L (≈ 11.1 µM) | 6 mg/L (≈ 11.1 µM) | 10 mg/L (≈ 18.5 µM) | 8 mg/L (≈ 14.8 µM) | 7 mg/L (≈ 12.9 µM)
7 | Cc1noc(/C=C/c2ccccc2)c1-n1c(C)nc2nc3ccc(Cl)cc3cc2c1=O | 8 mg/L (≈ 18.7 µM) | 21.5 s | 10 mg/L (≈ 23.3 µM) | 15 mg/L (≈ 35 µM) | 9 mg/L (≈ 21 µM) | 7 mg/L (≈ 16.3 µM) | 8 mg/L (≈ 18.7 µM) | 5 mg/L (≈ 11.7 µM) | 21.2 s | 11 mg/L (≈ 25.6 µM) | 10 mg/L (≈ 23.3 µM) | 11 mg/L (≈ 25.6 µM) | 9 mg/L (≈ 21 µM) | 16 mg/L (≈ 37.3 µM)
8 | Cc1ccc(/C=C/c2onc(C)c2-n2c(C)nc3nc4ccc(Cl)cc4cc3c2=O)cc1 | 10 mg/L (≈ 22.6 µM) | 22.3 s | 13 mg/L (≈ 29.4 µM) | 10 mg/L (≈ 22.6 µM) | 11 mg/L (≈ 24.8 µM) | 14 mg/L (≈ 31.6 µM) | 12 mg/L (≈ 27.1 µM) | 12 mg/L (≈ 27.1 µM) | 20.8 s | 12 mg/L (≈ 27.1 µM) | 10 mg/L (≈ 22.6 µM) | 14 mg/L (≈ 31.6 µM) | 10 mg/L (≈ 22.6 µM) | 11 mg/L (≈ 24.8 µM)
9 | Clc1ccccc1C(c1ccccc1)(c1ccccc1)n1ccnc1 [CLOTRIMAZOLE] | 28 mg/L (≈ 81.2 µM) |  | 22 mg/L (≈ 63.8 µM) | 30 mg/L (≈ 87 µM) | 26 mg/L (≈ 75.4 µM) |  |  |  |  | 25 mg/L (≈ 72.5 µM) |  | 20 mg/L (≈ 58 µM) |  | 
10 | Cc1ccc(/C=C/c2onc(C)c2N2CN=C3Oc4ccc(Cl)cc4C=C3C2=O)cc1 | 9 mg/L (≈ 20.8 µM) | 24.7 s | 8 mg/L (≈ 18.5 µM) | 9 mg/L (≈ 20.8 µM) | 10 mg/L (≈ 23.2 µM) | 18 mg/L (≈ 41.7 µM) | 14 mg/L (≈ 32.4 µM) | 18 mg/L (≈ 41.7 µM) | 19.1 s | 11 mg/L (≈ 25.5 µM) | 11 mg/L (≈ 25.5 µM) | 12 mg/L (≈ 27.8 µM) | 15 mg/L (≈ 34.7 µM) | 16 mg/L (≈ 37 µM)
11 | Cc1noc(/C=C/c2ccccc2)c1-n1c(C)nc2nc3ccccc3cc2c1=O | 16 mg/L (≈ 40.6 µM) | 16.5 s | 10 mg/L (≈ 25.4 µM) | 18 mg/L (≈ 45.6 µM) | 14 mg/L (≈ 35.5 µM) | 20 mg/L (≈ 50.7 µM) | 20 mg/L (≈ 50.7 µM) | 20 mg/L (≈ 50.7 µM) | 14.8 s | 12 mg/L (≈ 30.4 µM) | 24 mg/L (≈ 60.8 µM) | 15 mg/L (≈ 38 µM) | 20 mg/L (≈ 50.7 µM) | 22 mg/L (≈ 55.8 µM)
12 | COc1ccc2c(c1)C=C1C(=O)N(c3c(C)noc3/C=C/c3ccccc3)CN=C1O2 | 12 mg/L (≈ 29 µM) | 13.4 s | 18 mg/L (≈ 43.5 µM) | 23 mg/L (≈ 55.6 µM) | 20 mg/L (≈ 48.4 µM) | 17 mg/L (≈ 41.1 µM) | 18 mg/L (≈ 43.5 µM) | 18 mg/L (≈ 43.5 µM) | 21.3 s | 12 mg/L (≈ 29 µM) | 24 mg/L (≈ 58.1 µM) | 17 mg/L (≈ 41.1 µM) | 22 mg/L (≈ 53.2 µM) | 12 mg/L (≈ 29 µM)
13 | Cc1noc(/C=C/c2ccccc2)c1N1CN=C2Oc3ccccc3C=C2C1=O | 16 mg/L (≈ 41.7 µM) | 15.7 s | 20 mg/L (≈ 52.2 µM) | 18 mg/L (≈ 46.9 µM) | 18 mg/L (≈ 46.9 µM) | 18 mg/L (≈ 46.9 µM) | 18 mg/L (≈ 46.9 µM) | 18 mg/L (≈ 46.9 µM) | 17.7 s | 12 mg/L (≈ 31.3 µM) | 14 mg/L (≈ 36.5 µM) | 20 mg/L (≈ 52.2 µM) | 16 mg/L (≈ 41.7 µM) | 12 mg/L (≈ 31.3 µM)
14 | COc1ccc(/C=C/c2onc(C)c2-n2c(C)nc3nc4ccc(Cl)cc4cc3c2=O)cc1 | 11 mg/L (≈ 24 µM) | 22.6 s | 12 mg/L (≈ 26.1 µM) | 17 mg/L (≈ 37 µM) | 13 mg/L (≈ 28.3 µM) | 11 mg/L (≈ 24 µM) | 12 mg/L (≈ 26.1 µM) | 14 mg/L (≈ 30.5 µM) | 25.1 s | 14 mg/L (≈ 30.5 µM) | 14 mg/L (≈ 30.5 µM) | 16 mg/L (≈ 34.9 µM) | 13 mg/L (≈ 28.3 µM) | 10 mg/L (≈ 21.8 µM)
15 | Cc1ccc(/C=C/c2onc(C)c2-n2c(C)nc3nc4ccccc4cc3c2=O)cc1 | 12 mg/L (≈ 29.4 µM) | 21.1 s | 10 mg/L (≈ 24.5 µM) | 15 mg/L (≈ 36.7 µM) | 12 mg/L (≈ 29.4 µM) | 18 mg/L (≈ 44.1 µM) | 19 mg/L (≈ 46.5 µM) | 15 mg/L (≈ 36.7 µM) | 21.3 s | 14 mg/L (≈ 34.3 µM) | 23 mg/L (≈ 56.3 µM) | 18 mg/L (≈ 44.1 µM) | 25 mg/L (≈ 61.2 µM) | 23 mg/L (≈ 56.3 µM)
16 | COc1ccc2c(c1)c(CC(=O)O)c(C)n2C(=O)c1ccc(Cl)cc1 [INDOMETHACIN] |  | 22.4 s |  |  |  |  |  |  | 21.8 s |  |  |  |  | 
